Series [1] deals with T1, Amine oxidase [flavin-containing] B (Homo sapiens, UniProt P27338).
T1 sequence (P27338 whole entry): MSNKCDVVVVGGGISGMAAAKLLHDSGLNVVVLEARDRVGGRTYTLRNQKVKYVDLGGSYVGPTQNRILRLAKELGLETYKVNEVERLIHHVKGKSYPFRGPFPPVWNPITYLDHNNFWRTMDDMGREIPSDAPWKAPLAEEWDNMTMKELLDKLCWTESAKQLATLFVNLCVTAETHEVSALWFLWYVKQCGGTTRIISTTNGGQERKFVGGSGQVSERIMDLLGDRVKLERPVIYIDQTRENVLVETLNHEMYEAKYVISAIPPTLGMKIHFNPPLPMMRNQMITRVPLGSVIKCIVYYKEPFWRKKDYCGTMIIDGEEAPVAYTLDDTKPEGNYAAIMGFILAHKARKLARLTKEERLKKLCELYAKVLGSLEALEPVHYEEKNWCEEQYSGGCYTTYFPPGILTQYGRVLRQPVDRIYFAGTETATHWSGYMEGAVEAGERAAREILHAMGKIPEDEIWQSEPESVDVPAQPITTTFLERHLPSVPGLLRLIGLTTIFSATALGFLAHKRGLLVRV
Kind of series: Inhibition of human recombinant MAO-B expressed in BTI-TN-5B1-4 cells assessed as H2O2 production using para-tyramine substrate by fluorimetric method. The series is classed as cell-based.

The target in series [2] is T2, Amine oxidase [flavin-containing] A (Homo sapiens, UniProt P21397).
T2 sequence (P21397 whole entry): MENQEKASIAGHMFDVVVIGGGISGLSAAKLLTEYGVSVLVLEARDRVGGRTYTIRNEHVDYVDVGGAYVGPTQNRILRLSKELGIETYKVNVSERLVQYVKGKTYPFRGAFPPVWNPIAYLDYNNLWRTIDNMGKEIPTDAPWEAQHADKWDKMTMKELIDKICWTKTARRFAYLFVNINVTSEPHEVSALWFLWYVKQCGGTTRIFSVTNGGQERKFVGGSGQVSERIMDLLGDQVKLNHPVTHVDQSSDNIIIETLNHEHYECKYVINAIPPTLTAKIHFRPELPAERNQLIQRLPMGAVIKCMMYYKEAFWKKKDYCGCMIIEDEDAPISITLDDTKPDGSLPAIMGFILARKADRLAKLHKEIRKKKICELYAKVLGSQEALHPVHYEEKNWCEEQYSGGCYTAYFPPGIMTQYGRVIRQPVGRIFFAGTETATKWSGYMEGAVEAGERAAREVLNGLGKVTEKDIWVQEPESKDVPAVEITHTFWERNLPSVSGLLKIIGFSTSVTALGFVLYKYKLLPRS
Kind of series: Inhibition of human recombinant MAO-A expressed in BTI-TN-5B1-4 cells assessed as H2O2 production using para-tyramine substrate by fluorimetric method. The series is classed as cell-based.

Another series is filed under the species Homo sapiens. The series is described as follows: Selectivity index, ratio of IC50 for human recombinant MAO-A to IC50 for human recombinant MAO-B. The gist of the method: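 SI is IC50(hMAO-A)/IC50(hMAO-B), from IC50s measured by Amplex Red/HRP fluorimetry of p-tyramine-driven H2O2 with baculovirus-expressed human isoforms (mean of five experiments each). Where no MAO-A IC50 was reached, the highest concentration tested was taken as that IC50.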

In series [3] the target is T2, Amine oxidase [flavin-containing] A. The series is described as follows: Inhibition of human recombinant MAO-A expressed in BTI-TN-5B1-4 cells assessed as H2O2 production using para-tyramine substrate at 100 uM by fluorimetric method. The series is classed as cell-based. Conditions: bti-tn-5b1-4, 100 µM; call rule not given here.
The target of series [4] is T1, Amine oxidase [flavin-containing] B. Kind of series: Inhibition of human recombinant MAO-B expressed in BTI-TN-5B1-4 cells assessed as H2O2 production using para-tyramine substrate at 100 uM by fluorimetric method. The series is classed as cell-based. Conditions: bti-tn-5b1-4, 100 µM.

Structures are written as SMILES.

Regarding `COc1ccc2cc(-c3ccsc3)c(=O)oc2c1`, the IC50 in series [1] turned out to be 55.6 nM; in series [2], 4160 nM. For the same compound, in the series filed under Homo sapiens, the Ratio IC50 was over 75.

For the compound `COc1ccc2oc(=O)c(-c3ccsc3)cc2c1`, the “inhibition (INH)” value in series [3] is listed as “Not Active”. In addition, the 50% inhibitory concentration (IC50) in series [1] amounted to 234 nM. Also, the Ratio IC50 in the series listed under Homo sapiens is over 428.

Turning to `O=c1oc2ccccc2cc1-c1cccs1`, the “inhibition (INH)” value in series [3] is “Not Active”. Further, the IC50 in series [1] stood at 6370 nM. In addition, the Ratio IC50 in the series listed under Homo sapiens was over 15.

As to `COc1ccc2cc(-c3c[nH]c4ccccc34)c(=O)oc2c1`, the IC50 in series [1] was 46 nM; in series [2], 9670 nM. Moreover, the Ratio IC50 in the series filed under Homo sapiens was over 210.

In the case of `COc1ccc2oc(=O)c(-c3cccs3)cc2c1`, in series [3], the “inhibition (INH)” value is “Not Active”. The IC50 in series [1] is 634 nM. Further, the Ratio IC50 in the series listed under Homo sapiens was over 158.

Turning to `O=c1oc2ccccc2cc1-c1c[nH]c2ccccc12`, the “inhibition (INH)” value in series [3] is on record as “Not Active”. Also, in series [1], the 50% inhibitory concentration (IC50) is 1920 nM. Further, the Ratio IC50 in the series filed under Homo sapiens is over 52.

For `COc1cc(OC)c2cc(-c3cccs3)c(=O)oc2c1`, the “inhibition (INH)” value in series [3] and in series [4] was “Not Active” in each case.

Regarding `COc1cc(OC)c2cc(-c3ccsc3)c(=O)oc2c1`, the “inhibition (INH)” value in series [3] and in series [4] was “Not Active” throughout.

For `COc1cc(OC)c2cc(-c3c[nH]c4ccccc34)c(=O)oc2c1`, the “inhibition (INH)” value in series [3] and in series [4] was “Not Active” throughout.

Regarding `COc1ccc2oc(=O)c(-c3c[nH]c4ccccc34)cc2c1`, the “inhibition (INH)” value in series [3] and in series [4] was “Not Active” in each case.

As for `O=c1oc2ccccc2cc1-c1ccsc1`, the “inhibition (INH)” value in series [3] is “Not Active”. Moreover, the IC50 in series [1] amounted to 13300 nM. The Ratio IC50 in the series listed under Homo sapiens was over 7.5.

Take `COc1ccc2cc(-c3cccs3)c(=O)oc2c1`: the “inhibition (INH)” value in series [3] was “Not Active”. Also, in series [1], the IC50 is 263 nM. In the series filed under Homo sapiens, the Ratio IC50 is over 380.

Values taken from ChEMBL document CHEMBL1759933, “Synthesis, human monoamine oxidase inhibitory activity and molecular docking studies of 3-heteroarylcoumarin derivatives” (Eur J Med Chem, 2011).
